Measurements taken from ChEMBL document CHEMBL4184225, “Discovery of selective 2,4-diaminoquinazoline toll-like receptor 7 (TLR 7) agonists” (Bioorg Med Chem Lett, 2018).

Key:
[1] = target: T1, Toll-like receptor 7 (Homo sapiens) (UniProt Q9NYK1); assay: Agonist activity at TLR7 in human PBMC assessed as suppression of HCV replicon replication in human HuH7 luc/neo cells harboring RNA encoding bicistronic expression construct comprising wild type HCV type 1b NS3-NS5B regions exposed to conditioned media from compound treated PBMCs by luciferase reporter gene assay; assay type: cell-based
T1 sequence (whole entry): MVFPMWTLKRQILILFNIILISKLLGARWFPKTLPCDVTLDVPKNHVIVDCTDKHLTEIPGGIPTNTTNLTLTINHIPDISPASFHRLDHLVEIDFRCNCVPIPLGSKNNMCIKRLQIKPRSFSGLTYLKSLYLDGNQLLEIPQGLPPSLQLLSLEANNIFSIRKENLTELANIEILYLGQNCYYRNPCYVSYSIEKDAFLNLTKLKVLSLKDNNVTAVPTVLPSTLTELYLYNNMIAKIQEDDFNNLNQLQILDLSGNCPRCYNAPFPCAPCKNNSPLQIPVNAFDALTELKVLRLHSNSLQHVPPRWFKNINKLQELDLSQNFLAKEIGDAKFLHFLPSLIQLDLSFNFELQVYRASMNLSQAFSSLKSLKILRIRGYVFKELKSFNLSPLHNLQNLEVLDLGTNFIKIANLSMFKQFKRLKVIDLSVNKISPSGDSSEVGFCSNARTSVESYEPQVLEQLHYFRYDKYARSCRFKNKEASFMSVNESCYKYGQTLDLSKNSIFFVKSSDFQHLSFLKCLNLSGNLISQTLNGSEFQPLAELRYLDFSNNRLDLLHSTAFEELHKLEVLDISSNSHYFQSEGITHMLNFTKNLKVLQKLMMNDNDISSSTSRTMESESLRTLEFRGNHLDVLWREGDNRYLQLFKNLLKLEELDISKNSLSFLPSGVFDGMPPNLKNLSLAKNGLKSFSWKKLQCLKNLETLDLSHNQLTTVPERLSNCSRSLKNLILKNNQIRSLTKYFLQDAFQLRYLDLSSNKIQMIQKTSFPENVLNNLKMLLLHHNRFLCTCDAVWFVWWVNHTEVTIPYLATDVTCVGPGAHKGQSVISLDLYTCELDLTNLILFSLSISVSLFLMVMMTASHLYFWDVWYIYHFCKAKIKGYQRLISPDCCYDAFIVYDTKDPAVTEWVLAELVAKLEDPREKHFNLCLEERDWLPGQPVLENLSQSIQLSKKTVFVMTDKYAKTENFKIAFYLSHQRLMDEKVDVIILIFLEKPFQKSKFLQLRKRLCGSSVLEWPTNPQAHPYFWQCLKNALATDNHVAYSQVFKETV
Summary of the method: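 PBMCs from buffy coats of at least two donors (Ficoll), in RPMI with 10% human AB serum, 2 x 10^5 cells/well, incubated overnight with compound. Supernatant transferred onto Huh7-luc/neo replicon cells plated the day before (2.2 x 10^3/well). Luciferase read after 24 h. EC50 is the concentration applied to PBMCs giving 50% luciferase reduction. Recombinant IFN-α2a standard.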

Toll-like receptor 8 = target: T2, Toll-like receptor 8 (Homo sapiens, UniProt Q9NR97); assay: Agonist activity at human TLR8 expressed in HEK293 cells assessed as induction of receptor activation incubated for 6 hrs by NF-kappaB-luciferase reporter gene assay; assay type: cell-based; conditions: hek293, 6 h
T2 sequence (Q9NR97 whole entry): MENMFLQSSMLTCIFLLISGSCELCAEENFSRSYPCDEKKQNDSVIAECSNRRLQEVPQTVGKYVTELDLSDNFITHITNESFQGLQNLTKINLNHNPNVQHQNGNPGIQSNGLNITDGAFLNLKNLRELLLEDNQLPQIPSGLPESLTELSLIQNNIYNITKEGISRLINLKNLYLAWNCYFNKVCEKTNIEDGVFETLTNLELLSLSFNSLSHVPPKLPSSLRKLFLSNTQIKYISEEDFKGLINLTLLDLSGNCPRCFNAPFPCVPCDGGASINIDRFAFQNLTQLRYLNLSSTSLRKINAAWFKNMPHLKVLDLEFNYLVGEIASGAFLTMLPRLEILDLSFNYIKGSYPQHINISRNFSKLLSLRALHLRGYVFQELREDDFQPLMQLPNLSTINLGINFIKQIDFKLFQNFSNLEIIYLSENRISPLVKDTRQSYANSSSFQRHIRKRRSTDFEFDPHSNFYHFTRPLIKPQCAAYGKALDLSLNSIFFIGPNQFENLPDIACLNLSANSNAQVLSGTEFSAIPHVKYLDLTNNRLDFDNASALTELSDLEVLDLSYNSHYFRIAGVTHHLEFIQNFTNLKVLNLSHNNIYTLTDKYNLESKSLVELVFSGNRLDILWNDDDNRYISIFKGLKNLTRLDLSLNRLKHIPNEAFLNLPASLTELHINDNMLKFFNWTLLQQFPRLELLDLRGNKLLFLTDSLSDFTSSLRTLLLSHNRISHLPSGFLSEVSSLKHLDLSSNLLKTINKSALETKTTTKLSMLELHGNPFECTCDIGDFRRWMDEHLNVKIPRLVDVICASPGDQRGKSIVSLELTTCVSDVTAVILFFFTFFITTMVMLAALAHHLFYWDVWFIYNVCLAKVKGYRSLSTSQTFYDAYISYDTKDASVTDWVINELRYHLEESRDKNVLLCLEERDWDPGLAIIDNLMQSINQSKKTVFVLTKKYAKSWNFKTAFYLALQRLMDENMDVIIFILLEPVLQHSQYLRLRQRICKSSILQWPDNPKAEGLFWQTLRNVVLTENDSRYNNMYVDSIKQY
Summary of the method: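 HEK293 cells transiently transfected overnight at 37°C with CMV-TLR8 plasmid (wild type or dLRR2 mutant) plus NFκB-luc reporter, then exposed to compound for 6 h at 37°C, 5% CO₂. Luciferase read-out. Quadruplicate dose-response. LEC is the concentration giving an effect at least two-fold above the assay SD, averaged over two or more independent experiments.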

Cytochrome P450 2C19 = Cytochrome P450 2C19 (Homo sapiens, UniProt P33261); assay: Inhibition of CYP2C19 (unknown origin); assay type: ADME
Cytochrome P450 2C9 = Cytochrome P450 2C9 (Homo sapiens, UniProt P11712); assay: Inhibition of CYP2C9 (unknown origin); assay type: ADME
[2] = target: T1, Toll-like receptor 7 (Homo sapiens); assay: Agonist activity at human TLR7 expressed in HEK293 cells assessed as induction of receptor activation incubated for 6 hrs by NF-kappaB-luciferase reporter gene assay; assay type: cell-based
Summary of the method: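 HEK293 cells transiently transfected overnight with CMV-TLR7 (wild type or dLRR2 mutant) plus NFκB-luc plasmids. Seeded at 1.67 x 10^5 cells/mL onto compound in 4% DMSO (stock), 6 h at 37°C, 5% CO2, luciferase readout. Quadruplicate dose-response. LEC is the concentration giving an effect at least two-fold above assay SD. Values averaged over independent experiments where repeated.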

[3] = Metabolic stability in mouse liver microsomes assessed as drug metabolism after 15 mins at 1 uM; assay type: ADME, microsome; conditions: read-out: Drug metabolism
Summary of the method: (§1)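 Compound at 1µM incubated with liver microsomes of the stated species. Percent of compound metabolized after 15 min.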

[4] = Metabolic stability in human liver microsomes assessed as drug metabolism after 15 mins at 1 uM; assay type: ADME, microsome; conditions: read-out: Drug metabolism; summary of the method: as §1

Cytochrome P450 2C19, sequence (P33261 whole entry): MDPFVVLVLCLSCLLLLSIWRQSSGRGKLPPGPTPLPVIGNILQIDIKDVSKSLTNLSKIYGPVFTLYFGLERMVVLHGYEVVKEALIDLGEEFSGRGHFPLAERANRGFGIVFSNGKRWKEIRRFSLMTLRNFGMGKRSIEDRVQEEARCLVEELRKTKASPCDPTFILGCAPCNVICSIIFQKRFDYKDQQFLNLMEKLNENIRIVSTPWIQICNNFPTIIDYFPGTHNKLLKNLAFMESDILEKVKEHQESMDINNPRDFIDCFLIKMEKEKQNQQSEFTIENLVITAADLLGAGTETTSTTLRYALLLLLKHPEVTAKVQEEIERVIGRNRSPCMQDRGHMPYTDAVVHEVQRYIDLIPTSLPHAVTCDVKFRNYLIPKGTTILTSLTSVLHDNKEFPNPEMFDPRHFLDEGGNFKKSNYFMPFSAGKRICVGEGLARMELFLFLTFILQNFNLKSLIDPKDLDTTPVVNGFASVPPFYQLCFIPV
Cytochrome P450 2C9, sequence (P11712 whole entry): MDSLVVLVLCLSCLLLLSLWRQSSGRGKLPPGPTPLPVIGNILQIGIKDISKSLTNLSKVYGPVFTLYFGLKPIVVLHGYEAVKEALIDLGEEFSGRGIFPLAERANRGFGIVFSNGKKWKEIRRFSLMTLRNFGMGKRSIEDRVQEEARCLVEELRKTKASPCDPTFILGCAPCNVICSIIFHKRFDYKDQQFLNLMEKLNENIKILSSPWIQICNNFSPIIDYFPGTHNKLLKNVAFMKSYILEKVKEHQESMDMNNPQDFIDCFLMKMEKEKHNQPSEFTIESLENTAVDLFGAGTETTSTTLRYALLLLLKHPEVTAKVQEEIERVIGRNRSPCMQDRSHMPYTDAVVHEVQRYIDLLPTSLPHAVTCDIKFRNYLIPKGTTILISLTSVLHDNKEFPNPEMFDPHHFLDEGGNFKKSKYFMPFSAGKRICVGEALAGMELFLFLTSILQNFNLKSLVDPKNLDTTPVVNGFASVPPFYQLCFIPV

For CCCCNc1nc(N)nc2cccc(C(=O)NC(C)C)c12, the MEC [1] was 0.56 µM, the MEC (Toll-like receptor 8) was 15.55 µM and the IC50 (Cytochrome P450 2C19) was > 10 µM. The IC50 (Cytochrome P450 2C9) was > 10 µM, the MEC [2] was 2.05 µM and the metabolised at 0.25 h, 1 µM [3] was 45%. For the same compound, the metabolised at 0.25 h, 1 µM [4] was 14%.
CCCCNc1nc(N)nc2ccccc12 gave an MEC (Toll-like receptor 8) of 0.07 µM, an MEC [2] of 0.17 µM and a metabolised at 0.25 h, 1 µM [4] of 90%.
For CCCCNc1nc(N)nc2cccc(C(=O)NC)c12, the MEC [1] was 0.15 µM, the MEC (Toll-like receptor 8) was 0.39 µM and the IC50 (Cytochrome P450 2C19) was > 10 µM. For the same compound, the IC50 (Cytochrome P450 2C9) was 8 µM, the MEC [2] was 0.35 µM and the metabolised at 0.25 h, 1 µM [3] was 90%. The metabolised at 0.25 h, 1 µM [4] was 23%.
With CCCCNc1nc(N)nc2cccc(OCc3ccccc3)c12 the MEC [1] was 0.04 µM, the MEC (Toll-like receptor 8) was 1.66 µM and the IC50 (Cytochrome P450 2C19) was > 10 µM. The IC50 (Cytochrome P450 2C9) was > 10 µM, the MEC [2] was 0.16 µM and the metabolised at 0.25 h, 1 µM [3] was 97%. For the same compound, the metabolised at 0.25 h, 1 µM [4] was 11%.
For CCCCNc1nc(N)nc2cccc(C(=O)N(C)Cc3ccccc3)c12, the MEC [1] was 0.27 µM, the MEC (Toll-like receptor 8) was > 25 µM and the IC50 (Cytochrome P450 2C19) was > 10 µM. The IC50 (Cytochrome P450 2C9) was > 10 µM, the MEC [2] was 0.53 µM and the metabolised at 0.25 h, 1 µM [3] was 99%. The metabolised at 0.25 h, 1 µM [4] was 98%.
For CCCCNc1nc(N)nc2cccc(C(=O)N[C@H](C)c3ccccc3)c12, the MEC [1] was > 25 µM, the MEC (Toll-like receptor 8) was > 25 µM and the IC50 (Cytochrome P450 2C19) was > 10 µM. The IC50 (Cytochrome P450 2C9) was > 10 µM, the MEC [2] was 2.29 µM and the metabolised at 0.25 h, 1 µM [3] was 75%. The metabolised at 0.25 h, 1 µM [4] was 32%.
With CCCCNc1nc(N)nc2cccc(C(=O)N[C@@H](C)c3ccccc3)c12 the MEC [1] was 0.14 µM, the MEC (Toll-like receptor 8) was > 25 µM and the IC50 (Cytochrome P450 2C19) was > 10 µM. The IC50 (Cytochrome P450 2C9) was > 10 µM, the MEC [2] was 0.09 µM and the metabolised at 0.25 h, 1 µM [3] was 68%. The metabolised at 0.25 h, 1 µM [4] was 31%.
With CCCCNc1nc(N)nc2cccc(OCc3ccccc3OC)c12 the MEC [1] was 0.33 µM, the MEC (Toll-like receptor 8) was > 25 µM and the IC50 (Cytochrome P450 2C19) was > 10 µM. The IC50 (Cytochrome P450 2C9) was > 10 µM, the MEC [2] was 0.27 µM and the metabolised at 0.25 h, 1 µM [3] was 98%. For the same compound, the metabolised at 0.25 h, 1 µM [4] was 48%.
In the case of CCCCNc1nc(N)nc2cccc(OCc3ccccn3)c12, the MEC [1] is reported as 0.043 µM, the MEC (Toll-like receptor 8) is reported as 18.5 µM and the IC50 (Cytochrome P450 2C19) is reported as > 10 µM. For the same compound, the IC50 (Cytochrome P450 2C9) was > 10 µM, the MEC [2] was 0.49 µM and the metabolised at 0.25 h, 1 µM [3] was 99%. The metabolised at 0.25 h, 1 µM [4] was 60%.
In the case of CCCCNc1nc(N)nc2cccc(OCc3ccc(CO)cc3OC)c12, the MEC [1] is reported as 0.018 µM, the MEC (Toll-like receptor 8) is reported as > 25 µM and the IC50 (Cytochrome P450 2C19) is reported as > 10 µM. It also gave an IC50 (Cytochrome P450 2C9) of 5 µM, an MEC [2] of 0.03 µM and a metabolised at 0.25 h, 1 µM [3] of 98%. For the same compound, the metabolised at 0.25 h, 1 µM [4] was 43%.
For CCCCNc1nc(N)nc2cccc(C(=O)NCc3ccccc3)c12, the MEC [1] was 0.03 µM, the MEC (Toll-like receptor 8) was 1.6 µM and the IC50 (Cytochrome P450 2C19) was > 10 µM. For the same compound, the IC50 (Cytochrome P450 2C9) was > 10 µM, the MEC [2] was 0.06 µM and the metabolised at 0.25 h, 1 µM [3] was 92%. For the same compound, the metabolised at 0.25 h, 1 µM [4] was 28%.
For CCCCNc1nc(N)nc2cccc(OCc3nccc(OC)c3OC)c12, the MEC [1] was 0.034 µM, the MEC (Toll-like receptor 8) was > 25 µM and the IC50 (Cytochrome P450 2C19) was > 10 µM. For the same compound, the IC50 (Cytochrome P450 2C9) was > 10 µM, the MEC [2] was 0.03 µM and the metabolised at 0.25 h, 1 µM [3] was 98%. It also gave a metabolised at 0.25 h, 1 µM [4] of 37%.
With CCCCNc1nc(N)nc2cccc(OCc3cccnc3)c12 the MEC [1] was 0.011 µM, the MEC (Toll-like receptor 8) was 0.53 µM and the IC50 (Cytochrome P450 2C19) was > 10 µM. For the same compound, the IC50 (Cytochrome P450 2C9) was > 10 µM, the MEC [2] was 0.03 µM and the metabolised at 0.25 h, 1 µM [3] was 99%. For the same compound, the metabolised at 0.25 h, 1 µM [4] was 44%.
